In experiment [1] the target is T1, Histamine H3 receptor (Homo sapiens, UniProt Q9Y5N1). Description: Displacement of [125I]iodoproxyfan from human recombinant histamine H3 receptor expressed in human SK-N-MC cells. In kind it is cell-based. The method, boiled down: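 Cells stably expressing human H3 were grown to confluence, washed in PBS, pelleted and stored at −80 °C. Pellets were homogenized in 50 mM Tris–HCl, 5 mM EDTA, pH 7.5, spun at 1000g for 5 min, then at 25,000g for 25 min.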
In general terms: Displacement assays read how much labelled ligand stays bound in the presence of the test substance.

The target of experiment [2] is T1, Histamine H3 receptor. Description: Antagonist activity at human recombinant histamine H3 receptor expressed in human SK-N-MC cells. The format is functional, cell-based. As to conditions: read-out: pA2 (converted).
The target of experiment [3] is T2, Histamine H3 receptor (Rattus norvegicus, UniProt Q9QYN8). Description: Displacement of [125I]iodoproxyfan from rat recombinant histamine H3 receptor expressed in human SK-N-MC cells. The format is cell-based.
T2 sequence (Q9QYN8 whole entry): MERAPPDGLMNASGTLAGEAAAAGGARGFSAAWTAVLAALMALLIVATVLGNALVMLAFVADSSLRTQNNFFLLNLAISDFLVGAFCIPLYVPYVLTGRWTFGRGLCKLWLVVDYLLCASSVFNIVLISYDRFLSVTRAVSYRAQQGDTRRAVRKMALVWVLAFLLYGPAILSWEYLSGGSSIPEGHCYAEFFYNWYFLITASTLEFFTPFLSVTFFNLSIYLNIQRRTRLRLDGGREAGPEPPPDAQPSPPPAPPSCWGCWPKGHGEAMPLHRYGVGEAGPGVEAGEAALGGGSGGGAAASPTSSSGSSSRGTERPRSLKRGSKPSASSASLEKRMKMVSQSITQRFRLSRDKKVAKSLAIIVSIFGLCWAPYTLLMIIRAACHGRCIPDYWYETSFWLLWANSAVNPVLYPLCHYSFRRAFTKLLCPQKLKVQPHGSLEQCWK
Experiment [4] has as its target T2, Histamine H3 receptor. Description: Antagonist activity rat recombinant histamine H3 receptor expressed in human SK-N-MC cells. As to conditions: read-out: pA2 (converted). The format is functional, cell-based.
The subject of the next experiment is Rattus norvegicus. Put plainly: Ex vivo histamine H3 receptor occupancy in rat striatum at 0.3 mg/kg, po. The format is functional. The method, boiled down: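 Rats were dosed orally, and striatal H3 receptor occupancy was measured ex vivo 60 min after dosing. Plasma and brain drug levels were taken at the same time. Values are mean ± SEM, n = 3.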

pKi: −log10 of the molar value.

T1 sequence (Q9Y5N1 whole entry): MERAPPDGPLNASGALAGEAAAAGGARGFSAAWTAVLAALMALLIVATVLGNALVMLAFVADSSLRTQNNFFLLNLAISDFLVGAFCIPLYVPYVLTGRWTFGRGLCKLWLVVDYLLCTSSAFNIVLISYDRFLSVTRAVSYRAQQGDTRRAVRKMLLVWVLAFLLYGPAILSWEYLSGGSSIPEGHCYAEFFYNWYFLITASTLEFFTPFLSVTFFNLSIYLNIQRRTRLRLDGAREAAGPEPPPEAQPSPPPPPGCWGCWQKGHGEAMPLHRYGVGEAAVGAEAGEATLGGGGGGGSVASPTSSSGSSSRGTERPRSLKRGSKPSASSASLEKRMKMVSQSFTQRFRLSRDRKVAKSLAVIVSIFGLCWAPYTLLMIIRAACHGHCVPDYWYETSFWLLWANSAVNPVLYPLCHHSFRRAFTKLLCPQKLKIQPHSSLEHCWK

Usually pKi stands for the Ki on a negative log10 scale, so that one unit is a factor of ten. For the compound `CCOc1ccccc1OCC1CN(C2CC2)CCO1` (stereo not given), the pKi on Histamine H3 receptor [1] was less than 5.00.
`CN1CCOC(COc2ccc(CN3CCOCC3)cc2)C1` (stereo not given): the negative-log Ki (pKi) at Histamine H3 receptor [1] was 5.68.
With `c1cc(OCC2CN(C3CCCC3)CCO2)ccc1CN1CCOCC1` (stereo not given), the Kb is 0.955 nM on Histamine H3 receptor [2] and 4.79 nM at Histamine H3 receptor [4]. Besides, the pKi on Histamine H3 receptor [1] was 8.44; on Histamine H3 receptor [3] it was 7.70.
`CCOc1ccccc1OCC1CN(C(C)C)CCO1` (stereo not given): the negative-log Ki (pKi) on Histamine H3 receptor [1] was 5.05.
With `c1cc(CN2CCOCC2)cc(OCC2CN(C3CCC3)CCO2)c1` (stereo not given), the Kb is 14.1 nM on Histamine H3 receptor [2] and 79.4 nM at Histamine H3 receptor [4]. For the same compound, the pKi on Histamine H3 receptor [1] is 7.43; on Histamine H3 receptor [3], 6.56.
Taken in the same sequence, the figures for `c1cc(OCC2CN(C3CCCC3)CCO2)ccc1CN1CCCC1` (stereo not given) were 0.331 nM, 1.58 nM, 8.66 and 8.01.
In the case of `CCOc1ccccc1OCC1CN(C2CCC2)CCO1` (stereo not given), the pKi on Histamine H3 receptor [1] is 5.15.
The same measure, in the same setting: the value for `CCOc1ccccc1OCC1CN(C2CCCC2)CCO1` (stereo not given) was 5.28.
Consider `c1cc(OCC2CN(C3CCCC3)CCO2)ccc1CN1CCCCC1` (stereo not given), for which the Kb on Histamine H3 receptor [2] was 0.148 nM; at Histamine H3 receptor [4], 1.55 nM. For the same compound, the pKi at Histamine H3 receptor [1] is 8.60; at Histamine H3 receptor [3], 8.00.
Regarding `c1cc(OCC2CN(C3CC3)CCO2)ccc1CN1CCOCC1` (stereo not given), the negative-log Ki (pKi) at Histamine H3 receptor [1] is 6.97.
Take `c1cc(OCC2CN(C3CCC3)CCO2)ccc1CN1CCOCC1` (stereo not given): the figures for the Kb on Histamine H3 receptor [2] and on Histamine H3 receptor [4] were 3.09 nM and 19.1 nM, respectively. Besides, the negative logarithm of the Ki (pKi) at Histamine H3 receptor [1] is 7.74; on Histamine H3 receptor [3], 7.12.
With `c1cc(OC[C@@H]2CN(C3CCCC3)CCO2)ccc1CN1CCOCC1`, the Kb on Histamine H3 receptor [2] was 0.38 nM; on Histamine H3 receptor [4], 2.14 nM. In addition, the pKi on Histamine H3 receptor [1] was 8.72; on Histamine H3 receptor [3], 8.01. Besides, the Activity with Rattus norvegicus stood at 80%.
Take `CCN1CCOC(COc2ccc(CN3CCOCC3)cc2)C1` (stereo not given): the negative logarithm of the Ki (pKi) on Histamine H3 receptor [1] was 6.78.
On to `c1cc(CN2CCOCC2)cc(OCC2CN(C3CC3)CCO2)c1` (stereo not given), for which, on Histamine H3 receptor [1], the pKi was 6.25.
The same measure, in the same setting: the value for `c1ccc(OCC2CNCCO2)cc1` (stereo not given) was less than 5.00; that for `CC(C)N1CCOC(COc2ccccc2)C1` (stereo not given) was 5.32.
As for `CC(C)N1CCOC(COc2ccc(CN3CCOCC3)cc2)C1` (stereo not given), the negative-log Ki (pKi) at Histamine H3 receptor [1] is 7.31; at Histamine H3 receptor [3], 7.04.
Regarding `c1cc(OC[C@H]2CN(C3CCCC3)CCO2)ccc1CN1CCOCC1`, the Kb at Histamine H3 receptor [2] was 7.94 nM; at Histamine H3 receptor [4], 43.7 nM. Besides, the figures for the negative-log Ki (pKi) on Histamine H3 receptor [1] and on Histamine H3 receptor [3] were 7.51 and 6.92, respectively.
In the case of `CC(C)N1CCOC(COc2cccc(CN3CCOCC3)c2)C1` (stereo not given), the Kb was 44.7 nM at Histamine H3 receptor [2] and 251 nM at Histamine H3 receptor [4]. Further, the results for the pKi at Histamine H3 receptor [1] and on Histamine H3 receptor [3] were 6.99 and 6.25, respectively.

Source of the values: ChEMBL document CHEMBL1143437, “2-Aryloxymethylmorpholine histamine H(3) antagonists” (Bioorg Med Chem Lett, 2008).
